Assay results pooled from the literature.
Each line is one published result; the experiments were not run side by side. pIC50: −log10 of the molar value.

Structure (SMILES)	tested on	test	system	setting	quantity	result
CC(C)CN(C[C@@H](O)[C@H](Cc1ccccc1)NC(=O)O[C@H]1CO[C@H]2OCC[C@H]21)S(=O)(=O)c1ccc(N)cc1			BALB/c mouse, plasma	intravenous, 25 mg/kg, 1 h	concentration	397 ng/mL
CN(CCC(=O)O)C(=O)c1ccc2c(c1)CC[C@@H]1[C@@H]2CC[C@]2(C)C(c3cncc(F)c3)=CC[C@@H]12	UDP-glucuronosyltransferase 1A1 (UGT1A1, Homo sapiens, UniProt P22309)	enzyme activity, inhibitor	human, liver microsomes		pIC50	5.39
CC(C)(O)c1ccccc1-c1ccc2[nH]c(/C=C/c3ccc(C(F)(F)F)cc3)nc2c1			male human, plasma	oral, 30 mg, single dose, fasted, healthy volunteers	MRT	116 h
CC(C)Oc1cccc(-c2cnc(N3CCC(C(N)=O)CC3)s2)c1			male Swiss mouse, brain	oral, 30 mg/kg, 12 h, single dose	concentration	0 nM
CC1=CC[C@H]2[C@@H]([C@@H]1CC[C@H]1[C@]3(C)CC[C@H](O)C(C)(C)O[C@H]3CC[C@]1(C)O)C(C)(C)CC[C@]2(C)O	KB 3-1	cell growth or viability, MTT		72 h	pIC50	< 4.30
COc1ccc(S(=O)(=O)ON=C2C=C(C)C(=O)C(C)=C2)cc1	HMEC	cell growth or viability			CC50	> 15.5 µM
CC(C)=CCC[C@@]1(C)C(CC[C@H]2[C@]3(C)CC[C@H](O)C(C)(C)O[C@H]3CC[C@@]2(C)O)=C(C)CC[C@H]1O	KB 3-1	cell growth or viability, MTT		72 h	pIC50	< 4.30
CC(C)(Nc1nc(-c2ccccn2)nc2ccccc12)c1ccccn1			female BALB/c mouse, plasma	oral, 50 mg/kg, 4 h	concentration	5060 ng/mL
